Data set [1] concerns the target T1, Human immunodeficiency virus type 1 reverse transcriptase (Human immunodeficiency virus 1, UniProt Q72547). Briefly: Inhibition of HIV1 reverse transcriptase by steady state nucleotide incorporation assay. In outline:
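Steady-state assay with activated calf thymus DNA as template in excess; rates from linear regression of [3H]dNTP incorporation over time; Km and Ki fitted to competitive inhibition equation (constant Vmax) over increasing NRTI concentrations; two-tailed t tests.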

For data set [2], the target named is Human immunodeficiency virus type 1 reverse transcriptase (Human immunodeficiency virus 1) (UniProt Q72547). The data set is described as follows: Ratio of Ki to Km for HIV1 reverse transcriptase by steady state nucleotide incorporation assay. In outline:
(§1)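 Steady-state kinetics for WT or 4Y p66/p51 RT on activated calf thymus DNA, with template in excess. Rates come from linear regression of [3H]dNTP incorporation over a time course, with increasing NRTI. Km and Ki are fitted with a competitive inhibition equation (Marquardt-Levenberg); two-tailed t-tests.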

The target of data set [3] is Human immunodeficiency virus type 1 reverse transcriptase (Human immunodeficiency virus 1, UniProt Q72547, D67N/L210W/M41L/T215Y). Briefly: Inhibition of HIV1 reverse transcriptase M41L/D67N/L210W/T215Y mutant by steady state nucleotide incorporation assay. In outline: as §1
Data set [4] relates to Human immunodeficiency virus 1. Briefly: Ratio of Ki for HIV1 reverse transcriptase M41L/D67N/L210W/T215Y mutant to Ki for wild-type reverse transcriptase. The essentials:
as §1

The test system of data set [5] is Human immunodeficiency virus type 1 reverse transcriptase (Human immunodeficiency virus 1), Q72547 [M41L,D67N,L210W,T215Y]. Briefly: Ratio of Ki to Km for HIV1 reverse transcriptase M41L/D67N/L210W/T215Y mutant by steady state nucleotide incorporation assay. In outline: as §1
Data set [6] has as its system Human immunodeficiency virus 1. Briefly: Ratio of Ki/Km for HIV1 reverse transcriptase M41L/D67N/L210W/T215Y mutant to Ki/Km for wild-type reverse transcriptase. The essentials: as §1
For data set [7], the target named is Human immunodeficiency virus type 1 reverse transcriptase (Human immunodeficiency virus 1) (UniProt Q72547). The data set is described as follows: Inhibition of HIV1 reverse transcriptase assessed as dCTP level required to form 80% of binary enzyme complex formation with drug-terminated primer in posttranslocation state by site-specific foot printing assay. In outline:
(§2)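 Site-specific footprinting uses a radiolabelled template with WT or 4Y p66/p51 RT in pH 7 cacodylate buffer with 6 mM MgCl2. The primer is chain-terminated with 10 μM analogue (20 min, 37°C), then the next nucleotide dCTP is added at varying levels for 10 min at 37°C. Complexes are treated with KOONO and resolved on urea gels. The value is the dCTP level giving 50% or 80% posttranslocated complex; ≥3 experiments.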

In data set [8] the target is T1, Human immunodeficiency virus type 1 reverse transcriptase. Briefly: Binding affinity to ternary complex of HIV1 reverse transcriptase with primer/template in presence of dCTP substrate.
Data set [9] concerns Human immunodeficiency virus type 1 reverse transcriptase (Human immunodeficiency virus 1), Q72547 [M41L,D67N,L210W,T215Y]. The data set is described as follows: Inhibition of HIV1 reverse transcriptase M41L/D67N/L210W/T215Y mutant assessed as dCTP level required to form 80% of binary enzyme complex formation with drug-terminated primer in posttranslocation state by site-specific foot printing assay. The essentials: as §2

The target in data set [10] is Human immunodeficiency virus type 1 reverse transcriptase (Human immunodeficiency virus 1) (UniProt Q72547). Briefly: Inhibition of HIV1 reverse transcriptase assessed as dCTP level required to form 50% of binary enzyme complex formation with drug-terminated primer in posttranslocation state by site-specific foot printing assay. The essentials:
as §2

The target is the same in data set [11]. The data set is described as follows: Ratio of Kcat to Km for HIV1 reverse transcriptase assessed as nucleotide excision activity in presence of 0.5 uM dCTP. In outline: (§3)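 Purified heterodimeric p66/p51 HIV-1 RT (WT or M41L/D67N/L210W/T215Y). ATP plus a dNTP mix containing the next nucleotide dCTP (0.5 or 10 μM) is then added at 37°C. Excised/rescued product is followed over time on denaturing urea gels. ATP Km and Vmax give kcat/Km; means of ≥3 experiments. Ratios are 4Y/WT or 0.5/10 μM dCTP.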

Data set [12] shares this target. Briefly: Ratio of Kcat to Km for HIV1 reverse transcriptase assessed as nucleotide excision activity in presence of 10 uM dCTP. The essentials: as §3
Data set [13] relates to Human immunodeficiency virus type 1 reverse transcriptase (Human immunodeficiency virus 1), Q72547 [M41L,D67N,L210W,T215Y]. Briefly: Ratio of Kcat to Km for HIV1 reverse transcriptase M41L/D67N/L210W/T215Y mutant assessed as nucleotide excision activity in presence of 0.5 uM dCTP. The essentials:
as §3

The test system is the same in data set [14]. The data set is described as follows: Ratio of Kcat to Km for HIV1 reverse transcriptase M41L/D67N/L210W/T215Y mutant assessed as nucleotide excision activity in presence of 10 uM dCTP. In outline:
as §3

In data set [15] the test system is Human immunodeficiency virus 1. The data set is described as follows: Ratio of Kcat/Km for HIV1 reverse transcriptase M41L/D67N/L210W/T215Y mutant to Kcat/Km for wild-type reverse transcriptase assessed as nucleotide excision activity in presence of 0.5 uM dCTP. The essentials:
as §3

The subject of data set [16] is Human immunodeficiency virus 1. The data set is described as follows: Ratio of Kcat/Km for HIV1 reverse transcriptase M41L/D67N/L210W/T215Y mutant to Kcat/Km for wild-type reverse transcriptase assessed as nucleotide excision activity in presence of 10 uM dCTP. The essentials: as §3
Data set [17] addresses Human immunodeficiency virus type 1 reverse transcriptase (Human immunodeficiency virus 1) (UniProt Q72547). The data set is described as follows: Ratio of Kcat/Km for HIV1 reverse transcriptase in presence of 0.5 uM dCTP to Kcat/Km for reverse transcriptase in presence of 10 uM dCTP by nucleotide excision activity assay. The essentials:
as §3

For data set [18], the system named is Human immunodeficiency virus type 1 reverse transcriptase (Human immunodeficiency virus 1), Q72547 [M41L,D67N,L210W,T215Y]. The data set is described as follows: Ratio of Kcat/Km for HIV1 reverse transcriptase M41L/D67N/L210W/T215Y mutant in presence of 0.5 uM dCTP to Kcat/Km for reverse transcriptase M41L/D67N/L210W/T215Y mutant in presence of 10 uM dCTP by nucleotide excision activity assay. The essentials:
as §3

Data set [19] shares this test system. The data set is described as follows: Inhibition of HIV1 reverse transcriptase M41L/D67N/L210W/T215Y mutant assessed as dCTP level required to form 50% of binary enzyme complex formation with drug-terminated primer in posttranslocation state by site-specific foot printing assay. The essentials: as §2
The test system of data set [20] is C[C@H](Cn1cnc2c(N)ncnc21)OCP(=O)(O)O. The data set is described as follows: (§4) Activity of HIV1 reverse transcriptase M41L/D67N/L210W/T215Y mutant assessed as nucleotide excision activity in presence of 0.5 uM dCTP. Particulars: Human immunodeficiency virus 1. The essentials:
as §3

Data set [21] deals with Cc1cn([C@H]2C[C@H](N=[N+]=[N-])[C@@H](COP(=O)(O)O)O2)c(=O)[nH]c1=O. The data set is described as §4. Particulars: Human immunodeficiency virus 1. In outline: as §3
Data set [22] concerns [N-]=[N+]=N[C@H]1C[C@H](n2cnc3c(N)ncnc32)O[C@@H]1COP(=O)(O)O. The data set is described as §4. As to conditions: Human immunodeficiency virus 1. The essentials:
as §3

Data set [23] relates to C[C@H](Cn1cnc2c(N)ncnc21)OCP(=O)(O)O. Briefly: (§5) Activity of HIV1 reverse transcriptase M41L/D67N/L210W/T215Y mutant assessed as nucleotide excision activity in presence of 10 uM dCTP. Particulars: Human immunodeficiency virus 1. The essentials:
as §3

Data set [24] has as its system Cc1cn([C@H]2C[C@H](N=[N+]=[N-])[C@@H](COP(=O)(O)O)O2)c(=O)[nH]c1=O. The data set is described as §5. Particulars: Human immunodeficiency virus 1. In outline:
as §3

Data set [25] has as its system [N-]=[N+]=N[C@H]1C[C@H](n2cnc3c(N)ncnc32)O[C@@H]1COP(=O)(O)O. The data set is described as §5. As to conditions: Human immunodeficiency virus 1. In outline: as §3

The text below walks through data of ChEMBL document CHEMBL1155161, “Effects of the translocation status of human immunodeficiency virus type 1 reverse transcriptase on the efficiency of excision of tenofovir” (Antimicrob Agents Chemother, 2007).

By Ki is commonly meant a dissociation constant, usually derived from enzyme kinetics or from competition with a known ligand. On to `C[C@H](Cn1cnc2c(N)ncnc21)OCP(=O)(O)OP(=O)(O)O`, for which the Ki in data set [1] is 0.21 µM; in data set [3] it was 0.11 µM. For the same molecule, the values for the Ratio in data set [2], in data set [5] and in data set [6] were 0.47, 0.19 and 0.4, respectively. For the same molecule, the Ratio Ki in data set [4] worked out at 0.5.
Take `[N-]=[N+]=N[C@H]1C[C@H](n2cnc3c(N)ncnc32)O[C@@H]1COP(=O)(O)OP(=O)(O)OP(=O)(O)OP(=O)(O)O`: the Ki was found to be 0.23 µM in [1] and 0.15 µM in [3]. Moreover, the Ratio in [2] was 0.51; in data set [5], 0.26; in [6] it was 0.5. The Ratio Ki in [4] worked out at 0.65.
A word on the Kd: it is the free concentration of one partner at which half of the binding sites on the other are occupied at equilibrium, for simple one-to-one binding. Regarding `Nc1ncnc2c1ncn2[C@H]1CC[C@@H](COP(=O)(O)O)O1`, the results for the Activity in data set [7] and in data set [9] were 0.2 µM and 0.3 µM, respectively. Further, the Kd in data set [8] stood at 0.1 µM.
For `Cc1cn([C@H]2C[C@H](N=[N+]=[N-])[C@@H](COP(=O)(O)OP(=O)(O)OP(=O)(O)O)O2)c(=O)[nH]c1=O`, the values for the Ratio in data set [2], in data set [5] and in data set [6] were 0.09, 0.09 and 1, respectively. For the same molecule, the Ratio Ki in data set [4] worked out at 1.2.
For `[N-]=[N+]=N[C@H]1C[C@H](n2cnc3c(N)ncnc32)O[C@@H]1COP(=O)(O)O`, the Activity in data set [10] was 10 µM; in [7], 100 µM; in data set [19] it was 27 µM; in data set [9], over 100 µM. Further, the Ratio in data set [11] was found to be 0.49; in data set [12] it was 0.37; in data set [13] it was 1.6; in [14] it was 1.2; in data set [15], 3.3; in data set [16] it was 3.2. The Ratio in [17] and in data set [18] was 1.3 throughout.
With `Cc1cn([C@H]2C[C@H](N=[N+]=[N-])[C@@H](COP(=O)(O)O)O2)c(=O)[nH]c1=O` [AZIDOTHYMIDINE MONOPHOSPHATE], the Activity in data set [10] worked out at 8 µM; in data set [7] it was 31 µM; in data set [19] it was 8 µM; in [9], 50 µM. For the same molecule, the Kd in data set [8] is 24.9 µM. For the same molecule, the Ratio stood at 0.19 in data set [11]; 0.16 in data set [12]; 1.3 in data set [13]; 1.08 in data set [14]; 6.8 in data set [15]; 6.8 in data set [16]. For the same molecule, the Ratio in data set [17] and in [18] was 1.2 in each case.
Regarding `Nc1ncnc2c1ncn2[C@H]1CC[C@@H](COP(=O)(O)OP(=O)(O)OP(=O)(O)O)O1` [DDA-TRIPHOSPHATE], the Ki in data set [1] is 0.09 µM; in data set [3], 0.05 µM. The Ratio in data set [2] stood at 0.2; in data set [5], 0.09; in data set [6] it was 0.5. In addition, the Ratio Ki in [4] was found to be 0.6.
As for `C[C@H](Cn1cnc2c(N)ncnc21)OCP(=O)(O)O` [TENOFOVIR ANHYDROUS], the Ratio is 0.4 in data set [6]; 1.1 in data set [11]; 0.15 in [12]; 16.4 in [13]; 2.9 in data set [14]; 14.9 in data set [15]. Moreover, the Ratio is 19.3 in data set [16], 7.3 in data set [17] and 5.7 in [18]. For the same molecule, the Activity in data set [10] worked out at 0.1 µM; in data set [7] it was 3 µM; in data set [19], 0.3 µM; in data set [9], 2 µM. Besides, the Kd in [8] is 3.2 µM.
As to `Cc1cn([C@H]2C[C@H](N=[N+]=[N-])[C@@H](CO[P@](=O)(O)O[P@](=O)(O)OP(=O)(O)O)O2)c(=O)[nH]c1=O` [ZIDOVUDINE TRIPHOSPHATE], the Ki in data set [1] is 0.041 µM; in data set [3] it was 0.047 µM.
The Km is the substrate concentration at which the rate is half of its maximum. In the case of “Human immunodeficiency virus type 1 reverse transcriptase (Human immunodeficiency virus 1) (from UniProt Q72547) M41L,D67N,L210W,T215Y”, the Km was determined as 590 µM in data set [20]; 1400 µM in data set [21]; 2000 µM in data set [22]; 960 µM in [23]; 1200 µM in data set [24]; 2000 µM in data set [25]. The kcat was 9.7 ×10⁻³ /min in data set [20]; 1.8 ×10⁻³ /min in [21]; 3.2 ×10⁻³ /min in [22]; 2.8 ×10⁻³ /min in data set [23]; 1.3 ×10⁻³ /min in data set [24]; 2.4 ×10⁻³ /min in data set [25].
